Measured values pooled from the literature.
Each line is one published result; the experiments were not run side by side.
Target: Cyclin-dependent kinase 17 (CDK17, Homo sapiens, UniProt Q00537)

Structure (SMILES) | observed | technique | concentration | remaining binding
C[C@@]1(Cc2ccc(C#N)cc2)C(=O)N(c2cc(Cl)cc(Cl)c2)c2ncc(C(=O)NC3(c4nc(C5CCC5)no4)CC3)n21 | cell-free assay | competition with immobilised ligand | 1 µM | 100%
O=C(NCCCN1CCOCC1)c1ccc(Nc2nccc(-c3cc4ccccc4s3)n2)cc1 | binding | competition with immobilised ligand | 1 µM | 63%
Cc1c(NC(=O)c2cc(C(N)=O)nc3cc(F)ccc23)c(C(F)(F)F)nn1Cc1ccc(C(C)(C)C)cc1 | cell-free assay | competition with immobilised ligand | 1 µM | 100%
O=C(c1ccc(Nc2ncc(Cl)c(-c3ccc(Cl)s3)n2)cc1)N1CCC(N2CCCC2)CC1 | binding | competition with immobilised ligand | 1 µM | 1.8%
CN(C)c1ncc(F)c(-c2cnn3ncccc23)n1 | binding |  | 1 µM | 97%
C[C@@H](c1ccc(-n2cnc3c(N)ncnc32)cc1)N1CCc2nn(C)c(Cc3ccccc3)c2C1=O | binding | competition with immobilised ligand | 0.1 µM | 91%
c1cnn2ncc(-c3ccnc(N4CCC45COC5)n3)c2c1 | binding |  | 1 µM | 87%
O=C(NCC1CCOCC1)c1n[nH]cc1NC(=O)c1c(F)cccc1F | binding | competition with immobilised ligand | 1 µM | 66%
CCN1CCN(Cc2ccc(C(=O)Nc3ccc(C)c(Oc4ccc5c(c4)CC(=O)N5)c3)cc2C(F)(F)F)CC1 | binding | competition with immobilised ligand | 1 µM | 100%
COc1cnc(Nc2cccc(S(N)(=O)=O)c2)nc1N1CCN(c2ccccc2)CC1 | binding | competition with immobilised ligand | 1 µM | 100%
CN(C)c1nccc(-c2cnn3ncccc23)n1 | binding |  | 1 µM | 100%
O=C(c1ccc(Nc2nccc(-c3cc4ccccc4s3)n2)cc1)N1CCC(N2CCCC2)CC1 | binding | competition with immobilised ligand | 1 µM | 64%
COc1cccc(CNC(=O)c2nc3scc(COCc4ccc(C(=O)O)cc4)c3c(=O)[nH]2)c1 | cell-free assay | competition with immobilised ligand | 1 µM | 87.8%
COc1ccnn2ncc(-c3ccnc(N(C)C)n3)c12 | binding |  | 1 µM | 100%
CC(=O)N1CCC(c2ccc(C(=O)NC(=N)N)cc2C(F)(F)F)CC1 | cell-free assay | competition with immobilised ligand | 1 µM | 100%
F[C@@H]1CCN(c2nccc(-c3cnn4ncccc34)n2)C1 | binding |  | 1 µM | 100%
O=c1nc(-c2ccccn2)sc2ccccc12 | binding | competition with immobilised ligand | 1 µM | 100%
N[C@@H]1CCN(c2nccc(-c3cnn4ncccc34)n2)C1 | binding |  | 1 µM | 100%
CN1CCN(c2cnc3c(C4CCN(C(=O)c5ccc(OC(F)(F)F)cc5N)CC4)ncnc3c2)CC1 | cell-free assay | competition with immobilised ligand | 1 µM | 93%
c1cncc(-c2cccc(Nc3nccc(NC4CCCCC4)n3)c2)c1 | binding | competition with immobilised ligand | 10 µM | 72%
